By Tmax is commonly meant the time at which the peak concentration occurs. As a reminder, the bioavailability is dose-corrected exposure relative to a reference, in per cent. A low value points to little systemic uptake.

Activity calls are given as the source filed them. The rule behind the calls is not given here. A value given as a limit tells only on which side of the number the result lay.

Consider two molecules from ChEMBL document CHEMBL4033790, “Design and Synthesis of Novel Deuterated Ligands Functionally Selective for the γ-Aminobutyric Acid Type A Receptor (GABAAR) α6 Subtype with Improved Metabolic Stability and Enhanced Bioavailability” (J Med Chem, 2018).

The nature of data set [1]: Terminal elimination half-life in Wistar rat plasma at 10 mg/kg, ip administered as single dose by HPLC-MS/MS analysis. In kind it is ADME, organism-based. To be noted: read-out: beta t1/2 (converted). In outline: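 Male Wistar rats (250–350 g) received a single i.p. dose of 10 mg/kg as a 5 mg/ml suspension in 85% water, 14% propylene glycol and 1% Tween 80. Three rats per time point were sacrificed at 5, 20, 60, 180 and 720 min for plasma and brain. Samples were cleaned up by solid-phase extraction and quantified by HPLC-MS/MS.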

Data set [2] addresses GABA-A receptor; alpha-6/beta-3/gamma-2 (Homo sapiens) (UniProt P18507+P28472+Q16445). Kind of data set: Positive allosteric modulation of GABA-A receptor alpha6beta3gamma2 (unknown origin) expressed in Xenopus laevis oocytes assessed as potentiation of EC3 GABA induced currents at 30 uM at -60 mV holding potential by electrophysiological method relative to GABA. In kind it is cell-based. The method, boiled down: (§1)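 Stage 5–6 defolliculated Xenopus oocytes were injected with 2.5 ng total mRNA per oocyte: α1, α2, α3 or α5 with β3 and γ2 at 1:1:5, and α4 or α6 with β3 and γ2 at 3:1:5. Oocytes were kept ≥36 h at 18 °C in NDE medium before recording. Compounds were co-applied with GABA titrated to EC3-5 for each oocyte. Curves were fitted with the Hill equation; mean ± SEM from ≥3 oocytes across two batches.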

The target in data set [3] is 5-hydroxytryptamine receptor 7 (Homo sapiens) (UniProt P34969). Kind of data set: Displacement of [3H]-LSD from human recombinant 5HT7 receptor expressed in HEK293 cells at 10 uM after 60 to 90 mins by scintillation counting. In kind it is cell-based.
Chain of 5-hydroxytryptamine receptor 7 (Homo sapiens) (P34969 whole entry): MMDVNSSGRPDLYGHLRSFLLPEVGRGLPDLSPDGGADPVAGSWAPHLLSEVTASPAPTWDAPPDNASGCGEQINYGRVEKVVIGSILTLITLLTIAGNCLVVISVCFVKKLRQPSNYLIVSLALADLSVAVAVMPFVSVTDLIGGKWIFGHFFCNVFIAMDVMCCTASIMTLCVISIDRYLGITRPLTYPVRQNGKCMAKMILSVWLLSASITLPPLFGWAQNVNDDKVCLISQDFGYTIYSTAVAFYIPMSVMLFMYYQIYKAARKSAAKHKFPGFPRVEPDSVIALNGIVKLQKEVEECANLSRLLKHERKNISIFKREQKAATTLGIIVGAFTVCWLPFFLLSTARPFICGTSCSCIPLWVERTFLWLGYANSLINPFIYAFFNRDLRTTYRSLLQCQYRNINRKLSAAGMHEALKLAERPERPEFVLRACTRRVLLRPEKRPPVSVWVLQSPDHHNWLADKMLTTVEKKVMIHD
Data set [4] concerns the target GABA-A receptor; alpha-2/beta-3/gamma-2 (Homo sapiens) (UniProt P18507+P28472+P47869). Kind of data set: Positive allosteric modulation of GABA-A receptor alpha2beta3gamma2 (unknown origin) expressed in Xenopus laevis oocytes assessed as potentiation of EC3 GABA induced currents up to 1 uM at -60 mV holding potential by electrophysiological method relative to GABA. In kind it is cell-based. The method, boiled down: as §1

Data set [5] in a line: Tmax in Wistar rat plasma at 2 mg/kg, iv administered as single dose by HPLC-MS/MS analysis. In kind it is ADME, organism-based. The method, boiled down: (§2)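 Male Wistar rats (250–350 g) received a single 2 mg/kg dose, by oral gavage or IV, from nanoemulsion formulations. Three rats per time point were sampled for plasma and brain at 5, 30, 120, 480 and 1440 min. Compound levels were measured by HPLC-MS/MS after solid-phase extraction; oral bioavailability was derived from plasma AUCs for the two routes.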

A short description of data set [6]: Oral bioavailability in Wistar rat plasma at 2 mg/kg administered as single dose via gavage by HPLC-MS/MS analysis. In kind it is ADME, organism-based. In outline:
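Male Wistar rats (250-350 g) received a single 2 mg/kg dose, nanoemulsion formulation, by oral gavage or IV. Three rats per time point (5, 30, 120, 480, 1440 min); plasma and brain collected. Compound extracted by solid-phase extraction and quantified by HPLC-MS/MS. Absolute oral bioavailability was calculated from plasma AUC after the two routes.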

In data set [7] the target is GABA A receptor alpha-4/beta-3/gamma-2 (Homo sapiens) (UniProt P18507+P28472+P48169). Nature of the data set: Positive allosteric modulation of GABA-A receptor alpha4beta3gamma2 (unknown origin) expressed in Xenopus laevis oocytes assessed as potentiation of EC3 GABA induced currents up to 1 uM at -60 mV holding potential by electrophysiological method relative to GABA. In kind it is cell-based. In outline:
as §1

The target of data set [8] is GABA-A receptor; alpha-3/beta-3/gamma-2 (Homo sapiens) (UniProt P18507+P28472+P34903). Kind of data set: Positive allosteric modulation of GABA-A receptor alpha3beta3gamma2 (unknown origin) expressed in Xenopus laevis oocytes assessed as potentiation of EC3 GABA induced currents up to 1 uM at -60 mV holding potential by electrophysiological method relative to GABA. In kind it is cell-based. In outline: as §1

Data set [9] has as its system Brain. Nature of the data set: AUC (0 to 12 hrs) in Wistar rat brain at 10 mg/kg, ip administered as single dose by HPLC-MS/MS analysis. Also noted: dose 10 mg/kg, time < 12 hr, route intraperitoneal. In kind it is ADME, organism-based. To be noted: in vivo.
In data set [10] the target is D(1B) dopamine receptor (Homo sapiens) (UniProt P21918). Nature of the data set: Displacement of [3H]-[…] from human recombinant dopamine D5 receptor expressed in HEK293 cells at 10 uM after 60 to 90 mins by scintillation counting. In kind it is cell-based. In outline: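 Primary single-concentration radioligand displacement screen run by the NIMH Psychoactive Drug Screening Program across a 46-target panel that includes hERG. The read-out is percent inhibition of specific radioligand binding. Any compound displacing more than 50% of radioligand went on to secondary binding assays to determine Ki.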
Chain of D(1B) dopamine receptor (Homo sapiens) (P21918 whole entry): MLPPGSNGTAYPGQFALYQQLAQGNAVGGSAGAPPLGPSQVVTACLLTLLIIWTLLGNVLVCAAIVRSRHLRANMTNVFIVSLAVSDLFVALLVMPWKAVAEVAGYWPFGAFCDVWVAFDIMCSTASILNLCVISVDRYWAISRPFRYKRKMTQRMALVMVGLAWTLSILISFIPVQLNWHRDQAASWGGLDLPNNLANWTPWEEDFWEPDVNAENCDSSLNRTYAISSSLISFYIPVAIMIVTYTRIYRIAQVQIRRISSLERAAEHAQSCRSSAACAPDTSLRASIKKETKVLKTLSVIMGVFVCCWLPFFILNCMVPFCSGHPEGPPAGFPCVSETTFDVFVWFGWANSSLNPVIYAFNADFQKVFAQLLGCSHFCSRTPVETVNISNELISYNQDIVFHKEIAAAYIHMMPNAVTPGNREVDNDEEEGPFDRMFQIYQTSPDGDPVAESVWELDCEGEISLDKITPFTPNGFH
(In general: In a radioligand displacement assay an active substance lowers the binding of a labelled ligand.)

Data set [11] in a line: Terminal elimination half-life in Wistar rat brain at 2 mg/kg administered as single dose via oral gavage by HPLC-MS/MS analysis. In kind it is ADME, organism-based. To be noted: read-out: beta t1/2 (converted). In outline: as §2
Data set [12] has as its system Brain. Kind of data set: Fraction unbound in Wistar rat brain at 10 mg/kg, ip administered as single dose measured at 5 to 720 mins post dose by HPLC-MS/MS analysis. To be noted: in vivo. In kind it is ADME, organism-based. The method, boiled down:
(§3)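 Free fraction in rat plasma and brain tissue was measured in vitro by rapid equilibrium dialysis. Exposure came from male Wistar rats (250-350 g) given a single 10 mg/kg IP dose, as a 5 mg/ml suspension in 85% water, 14% propylene glycol and 1% Tween 80. Three rats per time point (5–720 min); brain analysed by HPLC-MS/MS after solid-phase extraction.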

The subject of data set [13] is Rattus norvegicus. Nature of the data set: Toxicity in Wistar rat assessed as closed arm entries at 10 mg/kg, ip administered for 45 mins measured for 5 min by elevated plus maze apparatus method (reference value: 3.63 +/- 0.42). In kind it is organism-based. To be noted: in vivo.
In data set [14] the test system is HEK-293T. Kind of data set: Cytotoxicity against HEK293T cells assessed as reduction in cell viability up to 400 uM after 48 hrs by CellTiter-Glo assay. In kind it is cell-based. To be noted: human. In outline:
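HEK293T and HepG2 cells grown in high-glucose DMEM with non-essential amino acids, 10 mM HEPES, penicillin/streptomycin and 10% heat-inactivated FBS. Cells were harvested with trypsin and plated; compound was pin-transferred 3 h later. Incubation was 48 h, then CellTiter-Glo luminescence was read. Controls were DMSO (negative) and a cytotoxic aminoketone (positive). Quadruplicates, three independent runs, normalized to controls, nonlinear regression.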
(Cellular ATP, detected with luciferase, serves as a proxy for viable cell number.)

Data set [15] concerns Rattus norvegicus. Nature of the data set: Toxicity in Wistar rat assessed as total distance traveled at 10 mg/kg, ip administered for 45 mins by cued water-maze method (reference value: 8.04 +/- 1.16 meter). In kind it is organism-based. To be noted: in vivo, 0.75 h.
Data set [16] relates to Rattus norvegicus. Nature of the data set: Hyperlocomotor activity in Wistar rat assessed as total distance travelled at 10 mg/kg, ip after 60 mins. In kind it is ADME, organism-based. The settings on record: in vivo, 1 h.
Data set [17] can be described thus: Drug metabolism in human liver microsomes assessed as CYP450 mediated-O-demethylated 7-hydroxy-2-[4-(trideuteriomethoxy)phenyl]-5H-pyrazolo[4,3-c]quinolin-3-one metabolite formation after 60 mins by LC-MS analysis. In kind it is ADME. The settings on record: 1 h. The method, boiled down:
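The 60-min samples from the human or mouse liver microsome incubations (10 µM compound, 0.5 mg/mL protein, NADPH regenerating system, 37 °C, pH 7.4) were run on LC-MS in SIM mode with dual ESI/APCI ionization. The method was calibrated to each component's retention time and mass, and the peak intensities of the parent and O-demethylated metabolites were measured.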
For orientation: Liver microsomes are a subcellular fraction often used to study metabolism.

Data set [18] deals with Brain. Kind of data set: Unbound AUC in Wistar rat brain at 10 mg/kg, ip administered as single dose measured at 5 to 720 mins post dose by HPLC-MS/MS analysis. In kind it is ADME, organism-based. To be noted: in vivo. The method, boiled down: as §3

On to `COc1ccc(-n2nc3c4ccc(OC)cc4[nH]cc-3c2=O)cc1`, for which the half-life in data set [1] is 1.51 h; in data set [11], 12.7 h. Also, the Activity was 900% in data set [2], below 0% in data set [4], below 0% in data set [7] and below 0% in data set [8]. Moreover, the result in data set [2] (tested as the 2H-labelled form) was inactive. Moreover, the inhibition entry in data set [3] and in [10] was “Active” throughout. Also, the Tmax in data set [5] was determined as 0 h. In data set [6], the bioavailability came to 66.9%. In addition, in data set [9], the AUC came out at 2177.98 ng·h/g.

With `[2H]C([2H])([2H])Oc1ccc(-n2nc3c4ccc(OC)cc4[nH]cc-3c2=O)cc1`, the half-life in [1] was 3.54 h; in [11] it was 4.2 h. The same molecule came in with a Fu in data set [12] of 0.194. Moreover, the Activity in data set [13] is recorded as 2.63; in [14] it was “Non-Toxic”; in data set [15], 11.01 m; in data set [16] it was “Toxic”. In addition, in data set [5], the Tmax was found to be 0 h. The Drug metabolism result in data set [17] is reported as “Metabolite_Detected”. Further, the bioavailability in data set [6] came out at 100%. This molecule returned a fAUC in data set [18] of 651.72 ng·h/g. The molecule also came in with an AUC in data set [9] of 3350.72 ng·h/g.
